These results are taken from ChEMBL document CHEMBL1124963, “Antifolate and antibacterial activities of 5-substituted 2,4-diaminoquinazolines” (J Med Chem, 1990).

By logP is commonly meant the decadic logarithm of the partition coefficient of the neutral form, usually between octanol and water. As a reminder, the LD50 is the dose at which mortality reaches 50%. High values mean lower toxicity, low ones greater toxicity. As a reminder, the pKa is the pH at which an ionisable group is half protonated. Read a low pKa as a stronger acid or weaker base.

Some results are limits rather than exact numbers.

The test system of one series is Escherichia coli. Kind of series: Antibacterial activity (10 e-6 log (1/MIC) towards Escherichia coli. It is filed as functional. In short, it runs like this: (§1)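 Two-fold serial dilution: each compound prepared as a series of solutions differing by a factor of two, each added to a fixed amount of previously prepared test culture, incubated at 37 °C overnight.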

For the next series, the system named is Staphylococcus aureus. Kind of series: Antibacterial activity (10 e-6 log (1/MIC) towards Staphylococcus aureus. In kind it is functional. In short, it runs like this: as §1
The nature of series [1]: Partition coefficient (logP). It is filed as physicochemical. Conditions: octanol/water.
A short description of series [2]: Acute toxicity determined in mice by an LD50 test when administered perorally. In kind it is organism-based. The settings on record: mouse, in vivo, po.
Series [3] in a line: Dissociation constant was determined using UV method. It is filed as physicochemical. An outline of the steps: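 UV spectrophotometric method. Aqueous stock of compound in distilled water, diluted into 0.01 M NaOH (pH ~12) and 0.001 M HCl (pH ~3) to pick an analytical wavelength from the difference spectrum. Five to seven KH2PO4/borax buffers bracketing the estimated pKa, pH measured at 25 °C. Absorbance read in a 1.0-cm cell at 25.0 °C against buffer. Separate values averaged with SD to give the concentration pKa.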

Series [4] is described as follows: Acute toxicity determined in mice by an LD50 test when administered intraperitoneally. It is filed as organism-based. The settings on record: mouse, in vivo, ip.
Series [5] is described as follows: Acute toxicity determined in mice by an LD50 test when administered peritoneally. It is filed as organism-based. Conditions: mouse, in vivo, ip.

Consider `Nc1nc(N)c2c(Sc3ccccc3)cccc2n1`, for which the Log 1/MIC with Escherichia coli and with Staphylococcus aureus was below -0.6 in each case.
As for `Nc1nc(N)c2c(I)cccc2n1`, in series [1], the logP stood at 2.12. Also, the “Log 1/MIC” value is on record as 1.7 with Escherichia coli and 0.4 in the series with Staphylococcus aureus. The LD50 in series [2] is around 500 mg/kg.
Regarding `Nc1nc(N)c2c(N3CCOCC3)cccc2n1`, the logP in series [1] is 1.11. Further, the “Log 1/MIC” value in the series with Escherichia coli and in the series on Staphylococcus aureus was -0.6 throughout.
For `CS(=O)(=O)c1cccc2nc(N)nc(N)c12`, in series [1], the logP is 0.63. The “Log 1/MIC” value with Escherichia coli and in the series on Staphylococcus aureus was below -0.6 each time.
Turning to `CCCNC(=O)c1cccc2nc(N)nc(N)c12`, the logP in series [1] amounted to 0.83. The “Log 1/MIC” value in the series with Escherichia coli and in the series on Staphylococcus aureus was below -0.6 in each case.
`CCCOc1cccc2nc(N)nc(N)c12` displayed a logP in series [1] of 2.26. The “Log 1/MIC” value in the series on Escherichia coli is 1.1; in the series on Staphylococcus aureus, 0.2.
Take `Nc1nc(N)c2c(O)cccc2n1`: the “Log 1/MIC” value in the series with Escherichia coli is below -0.7; in the series with Staphylococcus aureus, -0.7.
In the case of `Nc1nc(N)c2c([N+](=O)[O-])cccc2n1`, in series [3], the pKa was 6.24. Besides, in series [1], the logP was determined as 1.19. In addition, the “Log 1/MIC” value with Escherichia coli is recorded as below 0.5; in the series with Staphylococcus aureus it was 0.
`CSc1cccc2nc(N)nc(N)c12`: the lipophilicity (logP) in series [1] was found to be 1.81. Besides, the “Log 1/MIC” value in the series with Escherichia coli is 2.2; in the series on Staphylococcus aureus it was 0.
With `Nc1nc(N)c2c(S(=O)(=O)c3ccccc3)cccc2n1`, the logP in series [1] worked out at 2.14. The “Log 1/MIC” value in the series on Escherichia coli and in the series with Staphylococcus aureus was below -0.5 throughout.
As for `CCCCCCOc1cccc2nc(N)nc(N)c12`, the “Log 1/MIC” value in the series on Escherichia coli turned out to be 0; in the series with Staphylococcus aureus, 1.1.
Take `COC(=O)c1cccc2nc(N)nc(N)c12`: the “Log 1/MIC” value with Escherichia coli is recorded as -0.1; in the series with Staphylococcus aureus, -0.6. In series [4], this compound displayed an LD50 of 68 mg/kg.
The compound `Nc1nc(N)c2c(N)cccc2n1` gave a logP in series [1] of 0.3. For the same compound, the “Log 1/MIC” value with Escherichia coli is on record as 0.3; in the series on Staphylococcus aureus, below 0.2.
In series [1], `CCc1cccc2nc(N)nc(N)c12` displayed a logP of 1.69. The “Log 1/MIC” value in the series with Escherichia coli is 2.6; in the series on Staphylococcus aureus, 0.6.
`Nc1nc(N)c2c(Cl)cccc2n1` gave a pKa in series [3] of 7.22. Also, the logP in series [1] turned out to be 1.72. Moreover, the “Log 1/MIC” value with Escherichia coli came out at 2.1; in the series with Staphylococcus aureus, 1.2. Moreover, the LD50 in series [4] was 100 mg/kg.
Turning to `Nc1nc(N)c2ccccc2n1`, the pKa in series [3] was 8.08. This compound returned a logP in series [1] of 1.01. Further, the “Log 1/MIC” value in the series with Escherichia coli is recorded as 0.7; in the series on Staphylococcus aureus it was 1.3.
Regarding `CCCSc1cccc2nc(N)nc(N)c12`, the logP in series [1] was determined as 2.85.
As for `CN(C)c1cccc2nc(N)nc(N)c12`, the logP in series [1] came out at 1.65. The “Log 1/MIC” value in the series on Escherichia coli is -0.4; with Staphylococcus aureus it was -0.5.
`NC(=O)c1cccc2nc(N)nc(N)c12` returned a pKa in series [3] of 7.22. In series [1], this compound displayed a logP of -0.33. Also, the “Log 1/MIC” value with Escherichia coli is on record as -0.6; with Staphylococcus aureus, below -0.7.
Compound `CCCCOc1cccc2nc(N)nc(N)c12` had a logP in series [1] of 2.81. The “Log 1/MIC” value was determined as 0.6 in the series on Escherichia coli and 0.4 with Staphylococcus aureus.
On to `Nc1nc(N)c2c(CCc3ccccc3)cccc2n1`, for which the “Log 1/MIC” value in the series on Escherichia coli and with Staphylococcus aureus was 1.3 in each case.
In the case of `Nc1nc(N)c2c(F)cccc2n1`, in series [3], the pKa came out at 7.44. The compound further displayed a logP in series [1] of 1.19. Moreover, the “Log 1/MIC” value in the series on Escherichia coli stood at 1.7; in the series with Staphylococcus aureus, 1.4. Besides, the LD50 is 100 mg/kg in series [4] and 489 mg/kg in series [2].
Consider `Nc1nc(N)c2c(OCc3ccccc3)cccc2n1`, for which the lipophilicity (logP) in series [1] worked out at 2.82. Also, the “Log 1/MIC” value is on record as 0.8 in the series on Escherichia coli and 1 with Staphylococcus aureus.
In the same order, the values of `Nc1nc(N)c2c(Oc3ccccc3)cccc2n1` are 2.78, 0.2 and 0.
For the compound `CCOc1cccc2nc(N)nc(N)c12`, the logP in series [1] turned out to be 1.69. Further, the “Log 1/MIC” value in the series on Escherichia coli was 1.7; with Staphylococcus aureus, 0.2. Also, the LD50 in series [4] is around 100 mg/kg.
In the case of `COc1cccc2nc(N)nc(N)c12`, the pKa in series [3] amounted to 8.32. This compound returned a logP in series [1] of 1.18. Besides, the results for the “Log 1/MIC” value with Escherichia coli and in the series with Staphylococcus aureus were 2.1 and 1, respectively. For the same compound, the LD50 in series [4] was 137 mg/kg; in series [2] it was around 500 mg/kg.
In series [3], `CCSc1cccc2nc(N)nc(N)c12` registered a pKa of 7.87. Further, the logP in series [1] came to 2.27. Moreover, the “Log 1/MIC” value in the series on Escherichia coli was 2; with Staphylococcus aureus, -0.1.
As for `CC(C)Oc1cccc2nc(N)nc(N)c12`, the logP in series [1] came out at 2.05. For the same compound, the “Log 1/MIC” value in the series on Escherichia coli is 0.8; with Staphylococcus aureus it was -0.1.
In series [1], `Nc1nc(N)c2c(Br)cccc2n1` displayed a logP of 1.91. Moreover, the “Log 1/MIC” value came out at 2.2 in the series with Escherichia coli and 1.5 in the series on Staphylococcus aureus. The compound further displayed an LD50 in series [2] of 271 mg/kg.
In the case of `Nc1nc(N)c2c(N3CCCCC3)cccc2n1`, the logP in series [1] amounted to 2.66.
`Cc1cccc2nc(N)nc(N)c12` had a pKa in series [3] of 8.19. For the same compound, in series [1], the logP came to 1.26. Also, the “Log 1/MIC” value came out at 1.7 in the series with Escherichia coli and 0.5 in the series on Staphylococcus aureus. In series [4], the LD50 was around 100 mg/kg.
In the case of `Nc1ncnc2ccccc12` [4-AMINOQUINAZOLINE], the LD50 was 205 mg/kg in series [4] and 584 mg/kg in series [5].
